Variants at the floor of the assay were thinned out.
B1: tRNA (parent)
chain: GUUCCGUUGGCGUAAUGGUAACGCGUCUCCCUCCUAAGGAGAAGACUGCGGGUUCGAGUCCCGUACGGAACG

Variants of: B1
Test: yeast fitness relative to wild type (ratio to wild type); higher = fitter; tRNA-Arg(CCU), competitive growth, 37 C, YPD
Summary of the method: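 A pool of Saccharomyces cerevisiae strains, each with a tRNA-Arg(CCU) gene variant at the native genomic locus, was competed in YPD at 37°C for 24 hours across six parallel replicates. The variants had been chemically synthesised at a 3% per-site mutation rate over 69 sites, and gene amplicons before and after competition were read by 100-nucleotide paired-end sequencing. Darwinian fitness relative to wild type rested on changes in genotype frequencies. Genotypes required ≥ 100 starting reads, and estimates < 0.5 were set to 0.5.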

Variant	yeast fitness
GUUCCGUUGGCGUAAUGGUAACGCGUGUCCUUCCUAAGGAGAAGAGUGCGCGUUCGAGUCCCGUACGGAACG	≤ 0.5
GUUCCCUUGGCGUAAUGGUAACGCGUCUCCCUCCUAAGGAGAAGACUGCGGGUUCGAGUCCCGUAAGGAACG	0.927
GUUCCGUUGGCGUAAUGGUAACGCGUCUCCCUCCUAAGGACAAGACUGCGGGUUCGAGACACGUAUGCAACG	≤ 0.5
GUUCCGUUGGCGUAAUGGUAACGCGUGCCCCUCCUAAGGAGAAGACUGCGGGUUCGAGUCUCGUACGGAACG	≤ 0.5
GUCCCGUUGGCGUAAUGGUAACGCGUCUCCCUGCUAAGGAGAAGACUGCGGGUUCGAGUACCGUAGGGAACG	≤ 0.5
GUUCCGUUGGCGUAAUGGUAACGCGUCUCCCUCCUAAGGAGAAGACUGCGGAUUCGAGACCCGUACGGCCCG	0.609
GUUCCGUUGACGUAAUGGUAACGCGUCUUGCUCAUAAGGAGAAGACUGCGGGUUCGAGUCCCGUACGGAACG	≤ 0.5
GUUCCGUUAGCGUAAUGGUAACGCGUCUCCCUCCUAAGGAGAAGACUGCGGGUUCGAAUCCCGUACAGAACG	0.959
GUUCCGUUGGCGCAUAGGAAACGCGUCUCCCUCCUAAGGAGAAGACUGCGGGUUCGAGUCCCGUACGGAACG	≤ 0.5
GUUCCGUUGGCGUAAUGGUAACGCGUCUCCCUCCUAAGGAGAACGCUGCGGGUUCGAGUCCCGUACGGAGCG	0.695
GUUCCAUUGGCGUAAUGGUAAUGCGUCUCCCUCCUAAGGCGAAGACUGCGGGUUCGAGUCCCGUACGGAACG	≤ 0.5
GUUCCGUUGGCGUACUGGUAACGCGUCUCCCUCCUAAGGAGCAGACUGCGGGUUGGAGUCCCGUACGGAACG	0.547
GUUUCGUUGGCGUAAUGGUAACGGGUCUCCCUCCUAAGGAGAGGACUGCGGGUUCGAGUCCCUAACGGAACG	≤ 0.5
GUUCCGUUGGCGUAAUGGAAACGCGUCUCCCUCCUAAGGAGAAGACUGCGGGUUCGAGUCACGUACGCAACG	0.648
GUUUCGUUGGCGUAAUGGUAACGCGUCUCACUCCUAAGGAGAAGACUGCGGGUUCGAGUCCCGUACGGAGCG	0.769
GUUCCGUUGGGGUAAUGGUAACGCGUCUCCCUCCUAAGGAGAAGACUGCGGGUUCGAGUCCCGUCCGGAACG	0.594
GUUCCGUUGGCGUAAUGGUAACGCGUUUCCCUCCUAAGGAGAAGACUGCGGGUUUACGUCCCGUACGGAACG	0.526
GUUCCGUUGGCGUAAUGGUAACGCGUCUCCGUCCUAAGGAGAUGACUGCGGGUUCGAGUCCCGUACGGAACG	0.984
GUUCCGUUGGCGGAAUGGUAACGCGUCUCCCUCCUAAGGAGAAGACUGCGGGUUCGAGUCCGGUACGGAACG	0.726

Variant	yeast fitness
GUUCCGUUGGUGUAAUGGUAUCGCGUCUCCCUCGUAAGGAGAAGACUGCGGGUUCAAGUCCCGUACGGAACG	≤ 0.5
GUUCCGUUGGCGUAAUGGUAACGUGUCUCCCUCCUAAGGAGAAGAUUGCGGGUUCGAGUCCCGUACGGAUCG	0.75
GUUCAGUUGGCGUAAUGGUAACGCGUCUCCCUGCUAAGGAGCAGACUGCGGGUUCGAGUCCCGUACGGAACG	≤ 0.5
GUUCCGAUGACGUAAUGGUCACGCGUCUACCUCCUAAGGAGAAGACUGCGGGUUCGAGUCUCGUAUGGAACG	≤ 0.5
GUUCCGUUGGCAUAAUGGUAACGCGUCUCCCUCCUAAGGAGAAGAUUGCGCGUUCGAGUCCCGUACGGAACG	≤ 0.5
GUUCCGUUGCGGUAAUGGUAUCGCGUCUCCCUCCUAAGGAGAAGCCUGCGGCUUCGGGUCCCGUACGGAACG	≤ 0.5
GUUGUGUUGGCGUAAAGGUAACGCGUCUCCCUCAUAAGGAGAAGACUGCGGGUUCGAGUCCCGUACGCAACG	0.508
GUUCCGUUGGCGUAAUGGUAACGCGUCUCCCUCCUGAGGAGAAGCCUGCGGGUUCGAGUCCCGUACGGUACG	0.806
GUUCCGUUAGCAUAAUGGUAACGCGUCUCCCUCCUAAGGAGAAGACUGCGGGUUCGAGUCCCGUACGGAACG	0.927
GUUCCGUUGGCGUAAUGGUAACGCGUCUCCCUCCUAAGGAGAAGACUGCGGCUUCGAGUCCCGUCCGGAACG	0.907
GUUCUGUUGGCGUAAUGGUAACGCGUCUCCCUCCUAAGGGGAAGACUGCGGGUUCGAGUCCCGUACGGAACG	1.01
GUUCCGUUCGCGUAAUGGUAACGCGUCUCACUCCCAAGGAGAAGAGUGCGGGUCCGAGUCCCGUACCGAACG	≤ 0.5
GUUCCGUUGGCGUAAUGGUAACGCGUCUCCCUCCUAAGGAGUUGACUGCGGGUUCGAGUCCCGUACGGAACG	1.01
GUACCGUCGGCGUCAUGGUAACGCGUCUCCCUCCUAAGGAGAAGACUGCGGGUUCGAGUCUCGUACGGAACG	≤ 0.5
GUUCCGGUGGCGUAAUGGUAACGCGUCUCCCUCCUAAGCAGGAGACUGCGGGUUCGAGUCCCGUACGGAACG	≤ 0.5
GUUCCGUUGGCGUAAUGCUAACGAGUCUCCCUCCUAAGGAGAAGACUGCGGGUUCGAGUCCCGUACGGAACG	≤ 0.5
GUUCCCUUGGAGUAAUGGUAACGCGUCUCCCUCGUAAGGAGAAGACUGCGGGUUCGAGUCCCGUGCGGAACG	≤ 0.5
GUUCCGUUGGCGUAAGGGUAACGCGUCUCCCUCUUAAGGAGAAGACUGCGGGUUCGAGUCCCGUACGGAACG	0.63
GUUCCGCUGGCGUAAUGGUAACGCGUUUCCCUCCUAAGGAGAAGACUGCGGGUUCGAGUACCGUACGGAACG	≤ 0.5

From the RNAGym collection of RNA variant scans (doi:10.1126/science.aae0568)
